A selection: hits, their analogues and other compounds. The true share with any hit is near 2.7%.
TNF necrop inh – inhibitors of TNF-alpha triggered necroptosis, primary screen, cell-based, Jurkat FADD-/-, single concentration; Jurkat FADD-/- TNF necroptosis rescue, ATP luminescence, 24 h; 0 = TNF only, 100 = no-TNF cells; activation (protection from cell death), % at 10 µM; actives 0.068% (n = 220,000); AID 463075, 2010;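 active = activation, meaning protection from cell death, of at least 50% relative to plate controls; inactive = activation below 50%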;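 note: necroptosis triggered by 40 ng/mL TNF-alpha added together with compound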
RBBP9 inh – human RBBP9 inhibitors, primary screen, biochemical, fluorescence polarization, FP-Rh probe, HTS; Serine hydrolase RBBP9 (Homo sapiens), O75884; recombinant RBBP9; inhibition, % at 7.94 µM; actives 0.2% (n = 220,000);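 active = inhibition above the campaign mean of all tested compounds plus 3 SD, cut at about 14% in these data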;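 note: plate controls were DMSO wells with RBBP9 for no effect and wells lacking RBBP9 protein for full effect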
Target sequence (O75884 whole entry, looked up): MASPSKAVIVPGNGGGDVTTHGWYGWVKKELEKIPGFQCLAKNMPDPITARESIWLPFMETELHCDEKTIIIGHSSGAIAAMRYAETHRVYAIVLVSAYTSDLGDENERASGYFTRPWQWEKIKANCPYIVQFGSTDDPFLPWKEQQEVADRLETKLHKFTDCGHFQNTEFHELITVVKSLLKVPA
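system = RBBP9 protein | input = RBBP9 at 2.5 µM in dispensed solution, before mixing | measured by = fluorescence polarization (mP), excitation 525 nm, emission 598 nm | incubation = enzyme-compound preincubation 30 min, then probe labeling 45 min, 25 °C | buffer or medium = Tris-NaCl-Pluronic buffer, pH 8.0 | compound = single dose 7.94 µM | also added = FP-Rh probe, 375 nM dispensing solution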
p97 inhibitor – inhibitors of human p97 ATPase, primary screen, biochemical | Transitional endoplasmic reticulum ATPase (Homo sapiens), P55072 | recombinant p97 ATPase, Kinase-Glo ATP luminescence, 3 h | inhibition, % at 8 µM | actives 0.42% (n = 220,000); in the data active = inhibition above about 15%;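 note: 0% = DMSO vehicle and 100% = wells lacking enzyme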
Wee1 stabilizer – Wee1 degradation inhibitors, primary screen, cell-based, HeLa, Wee1K328M-luciferase, luminescence; Wee1-like protein kinase (Homo sapiens), P30291; HeLa Luc-Wee1K328M stability; 100% = proteasome inhibitor MG132 effect; reporter increase, % at 5 µM; actives 1.2% (n = 220,000);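 active = activation above the mean of all tested compounds plus 3 SD, set per screening run, cut at about 8.8% in these data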;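 note: cells exposed to compound for 20 h before luminescence read; 0% = DMSO alone and 100% = MG132 at 30 µM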
PfM18AAP inh-1 – PfM18AAP inhibitors, malaria aminopeptidase, primary screen, biochemical, QFRET, recombinant enzyme; M18 aspartyl aminopeptidase (Plasmodium falciparum 3D7); H-Glu-NHMec fluorogenic cleavage; inhibition, % at 7.35 µM; actives 1.2% (n = 290,000);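 active = inhibition above the campaign mean inhibition over all tested compounds plus 3 SD, cut at about 28% in these data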;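 note: 0% = plate median of test compound wells and 100% = 2 mM ZnCl2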
zVAD death inh – inhibitors of zVAD-triggered necroptosis, primary screen, L929 cells; L929 zVAD necroptosis rescue, ATP luminescence, 24 h; with zVAD 60 µM; viability rescue, % at 10 µM; actives 0.38% (n = 220,000); AID 1377, 2008;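 active = activation, scaled between plate controls, above about 75%, limit read from the data; inactive = activation under that limit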;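 note: 0% = zVAD with DMSO and 100% = DMSO alone without zVAD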
zVAD necrop conf – inhibitors of zVAD-triggered necroptosis in L929, confirmation, L929 cells, duplicate runs; shares compounds with zVAD death inh; L929 zVAD-induced necroptosis rescue, ATP luminescence, 24 h; activation (protection from necroptosis), % at 10 µM; actives 16% (n = 760);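 active = mean protection from necroptosis of at least 50% over duplicate tests; inactive = mean protection below 50%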;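 note: 0% = cells with zVAD alone and 100% = vehicle cells without zVAD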
p97 confirm – p97 ATPase inhibitors, retest, confirmation, biochemical; shares compounds with p97 inhibitor; recombinant p97 ATPase, Kinase-Glo ATP luminescence; inhibition, % at 8 µM; actives 44% (n = 760); AID 1517, 2009;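 active = percent inhibition of p97 ATPase above a set limit, the primary screen's mean plus 3 SD, cut at about 15% in these data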;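 note: 0% = DMSO wells and 100% = wells lacking p97 protein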
RBBP9 confirm – human RBBP9 inhibitors, retest, confirmation, biochemical, fluorescence polarization, FP-Rh probe, triplicate; shares compounds with RBBP9 inh; recombinant RBBP9; inhibition, % at 7.94 µM; actives 36% (n = 410); AID 1537, 2009;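 active = inhibition above the hit cutoff derived for the primary screen, cut at about 15% in these data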;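 note: 0% = RBBP9 with DMSO and 100% = wells lacking RBBP9 protein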
PfM18AAP inh-2 – PfM18AAP inhibitors, malaria aminopeptidase, confirmation, biochemical, QFRET, recombinant enzyme, triplicate | H-Glu-NHMec fluorogenic cleavage | shares compounds with PfM18AAP inh-1 | inhibition, % at 7.35 µM | actives 28% (n = 2,400);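 active = mean inhibition over replicate wells above the hit cutoff set for the earlier primary screen, cut at about 29% in these data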;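 note: 0% = median of test compound wells and 100% = 2 mM ZnCl2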
CTSL1 confirm – cathepsin L1 inhibitors, retest, confirmation, counter-screen for PFM18AAP inhibitor project, biochemical, QFRET, triplicate. shares compounds with PfM18AAP inh-1. purified cathepsin L1, Z-Leu-Arg-MCA fluorescence. inhibition, % at 5.96 µM. 2,400 tested, under 10 active;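 active = average inhibition across replicates above the hit cutoff set in the earlier primary screen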;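 note: 0% = median of test compound wells and 100% = Z-Phe-Ala-diazomethylketone 1 µM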
Target sequence (P07711 whole entry, looked up): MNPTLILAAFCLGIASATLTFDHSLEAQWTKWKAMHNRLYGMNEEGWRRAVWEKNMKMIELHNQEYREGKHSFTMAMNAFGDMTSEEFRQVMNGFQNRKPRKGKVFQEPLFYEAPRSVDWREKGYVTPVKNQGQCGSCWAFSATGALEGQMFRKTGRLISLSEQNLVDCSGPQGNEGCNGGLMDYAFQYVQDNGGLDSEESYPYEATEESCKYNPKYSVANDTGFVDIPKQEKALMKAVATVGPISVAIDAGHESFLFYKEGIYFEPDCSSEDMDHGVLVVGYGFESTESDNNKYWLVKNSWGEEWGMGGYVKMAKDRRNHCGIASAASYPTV
Active calls of the source: *; . = no result given.

SMILES	TNF necrop inh	RBBP9 inh	p97 inhibitor	Wee1 stabilizer	PfM18AAP inh-1	zVAD death inh	p97 confirm	others
NC(=S)N/N=C/c1coc2ccc(O)cc2c1=O	-3	-8	15*	3	69*	1	11	PfM18AAP inh-2=42*;CTSL1 confirm=6
NS(=O)(=O)c1ccc(CCNC(=O)Cc2cccs2)cc1	.	.	.	.	-1	.	.
Cc1cc(C)c2cc(C(=O)Nc3ccccc3)[nH]c2c1	-1	-7	14	2	4	4	.
Cc1ccc(C(=O)N2C(CC(=O)Nc3ccc(Cl)cc3)C(=O)NC3CCCCC32)cc1 (centres undefined)	-4	-8	1	6	0	4	.
Cc1nc2ncccn2c1-c1csc(Nc2ccc(O)cc2)n1	-9	12	9	2	41*	88*	.	zVAD necrop conf=1;PfM18AAP inh-2=43*;CTSL1 confirm=-2
Cc1cc(NCc2ccccc2)nc(-c2ccccc2O)n1	2	-7	20*	2	2	12	35*
O=C(COc1ccc(C2SCCS2)cc1)NNC(=O)C(Cl)Cl	1	2	26*	8	3	1	9
CCC(=O)NC1=C(Cl)C(=O)C(NC(=O)CC)=C(Cl)C1=O	-32	59*	19*	2	-38	37	12	RBBP9 confirm=65*
Cc1cc(SCC(=O)c2ccc(O)c(O)c2)n2nc(C)c(-c3ccccc3)c2n1	-10	-6	15*	-1	57*	1	18*	PfM18AAP inh-2=37*;CTSL1 confirm=-5
O=[N+]([O-])/C(C=Nc1ccccc1O)=C\Nc1ccccc1O	0	-6	-3	-3	34*	87*	.	zVAD necrop conf=31;PfM18AAP inh-2=18;CTSL1 confirm=2
O=C(NC(=C(Cl)Cl)S(=O)(=O)c1ccc(Cl)cc1)c1ccccc1	-23	-16	25*	-2	10	-1	27*
O=C(O)c1cccc(Nc2ncnc3ccc(Br)cc23)c1	3	-9	17*	-1	-10	0	21*
O=c1oc2cc(O)c(Cl)cc2c2ccccc12	2	3	4	1	5	1	.
O=C(O)c1cc([N+](=O)[O-])ccc1NCc1ccccc1	1	3	-1	-2	4	2	.
NS(=O)(=O)c1ccc(Nc2nc(-c3ccc(O)cc3O)cs2)cc1	-17	-6	27*	-1	41*	1	51*	PfM18AAP inh-2=39*;CTSL1 confirm=3
Cc1nc(-c2nnc(SCC(=O)Nc3cc(Cl)cc(Cl)c3)n2C)cs1	1	1	5	-1	5	0	.
Cc1cc(C)cc(OC(C)C(=O)Nc2ccccc2C(=O)NCc2cccnc2)c1 (centres undefined)	.	.	.	.	1	.	.
O=C1NC(=S)N(c2cccc(Cl)c2)C12CCCCC2	1	-17	-5	3	-11	1	.
O=C(Oc1ccccc1C(=O)Nc1ccccc1)c1ccccc1Br	-17	1	23*	-2	15	0	30*
Cc1ccc2[nH]cc(C(=O)CCl)c2c1	-15	-7	33*	2	8	2	46*
Cc1cc(C)c(C(=O)NNC(=O)c2cccnc2)c(C)c1	.	.	.	.	0	.	.
CC1=NN(Cc2ccccc2)C(=O)C1C(c1ccc(Cl)cc1)C(C#N)C#N (centres undefined)	-1	-1	18*	0	11	1	9
COc1cc(/C=N/NC(=O)c2nonc2C)ccc1O	0	-5	3	1	6	1	.
O=C(Nc1ccc(C(=O)Nc2ccccc2Cl)cc1)c1cccnc1	.	.	.	.	3	.	.
c1coc(-c2nc(-c3ccco3)c(-c3ccco3)nc2-c2ccco2)c1	-1	26*	40*	0	60*	0	9	RBBP9 confirm=19*
SMILES	TNF necrop inh	RBBP9 inh	p97 inhibitor	Wee1 stabilizer	PfM18AAP inh-1	zVAD death inh	p97 confirm	others
Oc1ccc(Cl)cc1/C=C/c1ccc2cccc(O)c2n1	-3	-4	31*	1	13	31	22*
O=C1C2CCCCN2C(=O)N1CCCCN1CCN(c2cccc(Br)c2)CC1 (centres undefined)	.	.	.	.	2	.	.
CCN(CC)C1=C(Cl)C(=O)C(Cl)C12OCCO2 (centres undefined)	0	1	5	2	-4	0	.
CCC(C)(C)NC(=O)C(c1cccc(OC)c1OC)N(C(=O)CCC(=O)Nc1cc(C)on1)c1ccc2c(c1)OCCO2 (centres undefined)	.	.	.	.	2	.	.
Nc1ccccc1Nc1cc(-c2ccccc2)[nH]n1	-13	-1	7	7	39*	91*	.	zVAD necrop conf=89*;PfM18AAP inh-2=-27;CTSL1 confirm=4
Cc1ccc(Nc2nc(-c3ccc(O)c(O)c3)cs2)nc1	-7	22*	14	2	63*	79*	.	zVAD necrop conf=38;RBBP9 confirm=46*;PfM18AAP inh-2=43*;CTSL1 confirm=2
CCOC(=O)Cc1csc(NC(=O)Nc2cccc(OC)c2)n1	1	-1	-2	4	-13	0	.
CC1=Nc2ccccc2/C1=C/c1sc(=N)n(-c2nccs2)c1O	-10	-2	29*	0	10	1	36*
O=[N+]([O-])c1c(NCc2ccco2)ccc2nonc12	1	4	18*	-2	17	2	9
CC(C)[C@H](NS(=O)(=O)c1ccccc1)C(=O)OCC(=O)N1N=C(c2ccc(Cl)cc2)CC1c1ccco1 (some centres undefined)	2	-5	1	-4	1	1	.
CCOC(=O)c1c(C)n(C)c2cc(Br)c(O)c(O)c12	-5	17*	2	1	51*	-1	.	RBBP9 confirm=31*;PfM18AAP inh-2=53*;CTSL1 confirm=-5

Source: PubChem (several laboratories)
